Source: PubChem BioAssay
Rows were chosen to be rich in hits. Some 2.4% of all compounds tested hit in one or more screens of this group.
TAG inh = reduces triacylglycerol accumulation in H9c2 cells; Nile Red lipid (TAG) fluorescence; cells loaded with 200 µM oleic acid; 230,000 compounds, 0.66% hits; inhibition, % at 12.5 µM; AID 651582;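 active means pattern-corrected inhibition of lipid staining of at least 50% with the nuclear-stain viability signal not falling by more than 50%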
MC4R ag barr = activates human MC4R beta-arrestin recruitment; U2OS MC4R beta-arrestin complementation, luminescence; percent of melanotan II response, DMSO zero; activation, % at 8.9 µM; 360,000 compounds, 0.98% hits;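 active means activation above a per-plate cutoff, the mean activation of sample wells on that plate plus 3 SD, cut at about 8% in these data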
Target sequence (P32245 whole entry, looked up): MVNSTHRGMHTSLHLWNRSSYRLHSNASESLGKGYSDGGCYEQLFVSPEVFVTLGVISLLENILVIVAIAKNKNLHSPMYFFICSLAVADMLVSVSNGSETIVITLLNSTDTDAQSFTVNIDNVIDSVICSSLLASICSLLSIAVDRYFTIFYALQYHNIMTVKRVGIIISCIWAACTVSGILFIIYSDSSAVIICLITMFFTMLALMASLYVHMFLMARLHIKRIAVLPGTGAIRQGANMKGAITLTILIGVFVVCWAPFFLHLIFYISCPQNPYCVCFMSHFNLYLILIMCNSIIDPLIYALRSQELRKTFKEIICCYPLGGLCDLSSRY
Tb MetRS inh = blocks T. brucei methionyl-tRNA synthetase activity. 360,000 compounds, 0.4% hits. inhibition, % at 11.9 µM. purified T. brucei MetRS, ATP depletion, Kinase-Glo luminescence;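 active means inhibition above a per-plate cutoff of the control wells' mean inhibition plus 3 SD, cut at about 5.5% in these data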
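Assay system: T. brucei methionyl-tRNA synthetase, purified | Medium: HEPES buffer with MgCl2, KCl, DTT, spermine, BSA, pyrophosphatase | Compound: 11.9 µM single point | Incubation: 15 min enzyme-compound preincubation, 2 h reaction, 10 min detection, 25 °C | Measured by: Kinase-Glo luciferase luminescence reporting remaining unconsumed ATP | Measure: % inhibition normalized to control-well medians | Replication: Singlicate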
aDG glyco act = increases alpha dystroglycan glycosylation; Pro5-aDG cells, alpha-DG glycosylation AlphaScreen (IIH6); 0% Pro5, 100% B10-LARGE cell signal; activation, % at 10 µM; AID 624168; 360,000 compounds, 0.22% hits;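 active means activation of at least 8% versus controls, or a plate z-score of at least 8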;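 further: Pro5 are CHO cells carrying HIG-tagged alpha-DG that lacks glycosylation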
MC4R antag cAMP = human MC4R antagonism in cAMP assay | AID 540295 | inhibition, % at 6.5 µM | 360,000 compounds, 0.48% hits | MC4R-expressing cells, MTII-stimulated cAMP, LANCE TR-FRET | P32245;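 active means inhibition above its plate's cutoff, the mean of tested wells on that plate plus 3 SD, cut at about 29% in these data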
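Material – human MC4R-expressing U2OS cells · Repeats – no replicates · Detection – TR-FRET with Eu-cAMP and labeled anti-cAMP, 671 nm · Times – compound 30 min, challenge 1 h, detection 1 h · Compound – single nominal compound dose of 6.5 µM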
NTR1 ag = NTR1 (human) agonism; NTR1-U2OS beta-arrestin-GFP spot imaging, agonist mode; activation, % at 20 µM; 330,000 compounds, 0.17% hits;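 active means activation at or above 40% of the spot to cytoplasm intensity ratio, with at least 20 cells analyzed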
cAMP nonselect = counter-screen for MC4R antagonists: nonselective cAMP signaling inhibitors; shares compounds with MC4R antag cAMP; parental U2OS, forskolin cAMP, LANCE TR-FRET; inhibition, % at 6.5 µM; 1,600 compounds, 26% hits;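 active means mean inhibition over triplicates above the low-control well mean plus 3 SD, set per campaign, cut at about 13% in these data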;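 further: signal is single emission at 671 nm which falls as cellular cAMP rises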
MC4R cAMP antag = human MC4R cAMP antagonism confirmation. shares compounds with MC4R antag cAMP. MC4R-expressing cells, MTII-stimulated cAMP, TR-FRET. inhibition, % at 6.5 µM. 1,600 compounds, 27% hits. AID 602195; in the data active means inhibition above about 29%
Hits are given with their value; i = inactive; nt = no result given.

SMILES | TAG inh | MC4R ag barr | Tb MetRS inh | aDG glyco act | MC4R antag cAMP | NTR1 ag | cAMP nonselect | MC4R cAMP antag
COc1cc(/C=N/NC(=O)c2cccnc2)ccc1OS(=O)(=O)c1ccc(C)cc1 | i | i | i | i | 29 | i | i | i
CC(=O)Nc1cccc(OC(=O)COc2ccc(Br)cc2)c1 | nt | i | i | i | 29 | i | i | i
COc1cc(OC)cc(C(=O)Nc2ccccc2-c2nnn(CC(=O)Nc3cc(C)on3)n2)c1 | nt | 8.8 | i | i | 30 | i | i | i
COc1ccc(-n2nnnc2SCC(=O)NCCc2ccccc2)cc1OC | i | i | i | i | i | i | nt | nt
Nc1ncnc2c1ccn2[C@H]1CN(Cc2ccc(Cl)cc2)C[C@@H](CO)O1 | i | i | i | i | i | nt | nt | nt
CCOC(=O)Cn1c(=O)oc2cc(S(=O)(=O)N3CCc4ccccc43)ccc21 | i | i | i | i | 30 | i | i | i
CCOC(=O)C(=Cc1ccc(-n2ccnc2)cc1)C(=O)OCC | nt | i | i | i | 34 | i | i | i
CC(=O)Nc1cccc(-c2cc(NC(C)=O)c3ncc(-c4ccc(C(C)=O)cc4)n3c2)c1 | i | 9.0 | i | i | 33.3 | nt | i | i
CC1(C(=O)NS(=O)(=O)c2ccccc2Cl)CCN1C(=O)Cc1ccc(Cl)cc1Cl (centres undefined) | i | i | i | i | i | nt | nt | nt
Cc1cc(-n2c(SCC(=O)Nc3ccc(F)c(F)c3)nc3n[nH]c(C)c3c2=N)ccc1Cl | nt | i | i | i | i | i | nt | nt
O=C(NCc1ccccc1)C(C1CC1)n1c(=O)c(-c2ccco2)nc2ccccc21 (centres undefined) | nt | nt | i | i | nt | nt | nt | nt
COc1ccc(N(C)S(=O)(=O)c2cccc(C(=O)OCC(=O)NCc3ccccc3OC)c2)cc1 | i | i | i | i | 30 | i | i | i
CCOc1ccc(OCCC(=O)OCC(=O)NC2CCCCC2)cc1 | i | i | i | i | i | i | nt | nt
CCOc1cnn(-c2cc(Oc3ccc(C)cc3)ncn2)c(=O)c1Cl | nt | i | i | i | i | i | nt | nt
CCN(C(=O)COC(=O)/C=C/c1cnc2ccccc2n1)C1CCS(=O)(=O)C1 (centres undefined) | i | i | i | i | 29 | i | i | i
COCCNC(=O)CCc1c(C)nc2nc(-c3cc(OC)cc(OC)c3)nn2c1C | i | i | i | i | 29 | i | i | i
Cc1cccc(C(=O)NNC(=O)c2cc3cc4ccccc4nc3s2)c1 | i | i | i | i | i | i | nt | nt
CCC(C)(C)NC(=O)CN(Cc1ccc2c(c1)OCO2)C(=O)CCC(=O)Nc1cc(C)ccn1 | nt | i | i | i | 30 | i | i | i
O=C1CCCN1C1CCN(Cc2ccccc2)S(=O)(=O)N1 (centres undefined) | nt | nt | i | i | nt | nt | nt | nt
COc1ccc(N2CCN(C(=O)c3ccc(COc4ccc5c(C)cc(=O)oc5c4)cc3)CC2)cc1 | nt | i | i | i | 31 | i | i | i
CC1(C(=O)NS(=O)(=O)c2ccccc2Cl)CCN1C(=O)CC1CC1 (centres undefined) | i | i | i | i | i | nt | nt | nt
CN1CCc2c(C#N)c(N3CCCCC3)nc(NCc3ccccc3)c2C1 | i | i | i | i | i | i | nt | nt
C[C@@H]1COc2cc(N3CCC[C@H]3CO)ccc2S(=O)(=O)N1 | nt | nt | i | i | nt | nt | nt | nt
CC1(c2ccccc2)NC(=O)N(CC#N)C1=O (centres undefined) | i | i | i | i | i | i | nt | nt
Cc1ccc(-c2ccc(CN3C(C(C)C)C(=O)N(Cc4cn(CCC5OCCO5)nn4)CCS3(=O)=O)cc2)c(C)c1 (centres undefined) | nt | nt | i | i | nt | nt | nt | nt
SMILES | TAG inh | MC4R ag barr | Tb MetRS inh | aDG glyco act | MC4R antag cAMP | NTR1 ag | cAMP nonselect | MC4R cAMP antag
CNC[C@H](Cc1ccccc1)NC[C@@H](Cc1cccc2ccccc12)NCCc1ccc(C)cc1 | 138 | i | i | i | 31 | i | i | i
COc1cccc2[nH]c3c(Cl)ncnc3c12 | i | i | i | i | 29 | i | i | i
CN(Cc1ccc(Cl)cc1)C(=O)c1[nH]c(C(F)(F)F)nc1-c1ccccc1 | nt | nt | i | i | nt | nt | nt | nt
CC(=O)Nc1cccc(NC(=O)CSc2ncc(C(=O)Nc3ccccc3)c(=O)n2C)c1 | i | i | i | i | 30 | i | i | i
CC1(C)CC(=O)C(C(C2=C(O)CC(C)(C)CC2=O)c2cccs2)C(=O)C1 (centres undefined) | nt | i | i | i | 30 | i | i | i
Cc1ccccc1S(=O)(=O)N1C[C@@H]2C(C(=O)C[C@@H]3C(=O)N(C)C(=O)[C@@H]32)[C@@H]1c1ccc(Cl)cc1 (some centres undefined) | nt | nt | i | i | nt | nt | nt | nt
COC(=O)[C@]12CCCCC=C1N(CCC1=CCCCC1)C(=O)[C@H](CC(=O)N1CCN(C(=O)c3ccco3)CC1)C2 | nt | nt | i | i | nt | nt | nt | nt
O=C(COC(=O)c1cc2c(s1)CCC2)Nc1ccc(F)cc1 | i | i | i | i | i | i | nt | nt
C=CC(=O)N1C/C(=C/c2ccc(F)cc2)C(=O)/C(=C\c2ccc(F)cc2)C1 | 78 | i | i | i | 40 | nt | 28 | i
CSCCC(NC(=O)c1ccc([N+](=O)[O-])cc1Cl)C(=O)OCC(=O)NCCCc1ccccc1 (centres undefined) | nt | i | i | i | 37 | i | 16 | 37
CC(C)(C)c1ccccc1NC(=O)Nc1nc(C(N)c2ccccc2)cs1 (centres undefined) | i | i | i | i | i | nt | nt | nt
CCOc1ccc(NC(=O)CNC(=O)c2nn(-c3ccc(OC)c(OC)c3)c(=O)c3ccccc23)cc1 | nt | i | i | i | 38 | i | i | i
O=C(Nc1nnc(-c2ccccc2)s1)c1cc(S(=O)(=O)N2CCOCC2)c(Cl)cc1Cl | nt | i | i | i | 32 | i | i | i
O=C(Cc1ccccc1)NCC(=O)OCC(=O)c1ccc(Cl)cc1 | i | i | i | i | i | i | nt | nt
Cc1c(Br)c([N+](=O)[O-])nn1CC(=O)N1CCc2ccccc21 | i | i | i | i | 30.0 | i | i | i
Cc1ccoc1C(=O)N1CCCC(CCC(=O)N2CCN(c3ccccn3)CC2)C1 (centres undefined) | i | i | i | i | 31 | i | i | i
COC(=O)[C@@]1(Cc2ccccc2)[C@H]2c3cc(C(=O)N4CCCC4)n(CCSCCO)c3C[C@H]2CN1C(=O)c1ccccc1 | nt | nt | nt | nt | nt | i | nt | nt
CO[C@H]1CN(C)C(=O)c2cc(NC(=O)C3CCCC3)ccc2OC[C@@H](C)NC[C@H]1C | nt | nt | i | i | nt | nt | nt | nt
CCC[C@@H](CN1CCC[C@H]1CN1C(N)=NC[C@H]1CC(C)C)N1C[C@@H](Cc2ccccc2)N(CCc2ccc(Cl)c(Cl)c2)C1=N | i | i | i | i | 29 | i | i | 39
O=C1OC(c2ccccc2)=NC12CC2c1ccc(Cl)cc1 (centres undefined) | nt | i | i | i | 29 | i | i | i
COc1ccc(-c2coc3c(C(=O)NCc4ccc(OC)c(OC)c4)cccc23)c(C)c1 | i | i | i | i | i | nt | nt | nt
